Results published in paper PMC6400527 (The Journal of General Physiology, 2019).
Read-outs that look alike come from different tables or passages of the source.

Key:
[1] = system: AgA(15) channels in DC18:1PC/n-decane bilayer; test: gA single-channel electrophysiology, AgA; assay type: biochemical; settings: mean ± SE, n = 3–4
Summary of the method: (§1)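 Bilayer of DC18:1PC in n-decane formed across a 1–1.5 mm Teflon hole. It was co-doped with AgA(15) (total a few pM) and gA−(13) (~10-fold higher). Test compound from DMSO stock was added to both sides at increasing concentrations. Patches were isolated with 20–40 µm punch electrodes in 1 M NaCl, 10 mM HEPES pH 7, 25 ± 1°C, ±200 mV. Signals were filtered at 5 kHz, sampled at 20 kHz, then filtered at 200–500 Hz. Events were detected by a transition-based algorithm. Lifetimes came from single-exponential fits of survivor histograms, normalized to no-drug lifetimes in the same experiment. n = 3–4.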

[2] = Bilayer elastic coefficient HB / property altered, from lifetimes of gA−; settings: for bilayer property primarily altered: single-channel electrophysiology; for decrease of HB (bilayer elastic coefficient): 100 µM, HB of unmodified bilayer ∼22 kBT/nm^2
[3] = system: gA^−(13) channels in DC18:1PC/n-decane bilayer; test: gA single-channel electrophysiology, gA−; assay type: biochemical; settings: mean ± SE, n = 3–4
Summary of the method: as §1

[4] = ref Karson et al., 1993; Bolo et al., 2000; cited from earlier work
[5] = molecular target: [Ala^1]gA, 15-amino-acid analogue of gramicidin A; test: single-channel electrophysiology
[6] = molecular target: [Ala^1]gA, 15-amino-acid analogue of gramicidin A; test: single-channel electrophysiology; remark: listed apart in the source
[7] = molecular target: [Ala^1]gA, 15-amino-acid analogue of gramicidin A; test: single-channel electrophysiology; remark: listed apart in the source
[8] = molecular target: [Ala^1]gA, 15-amino-acid analogue of gramicidin A; test: single-channel electrophysiology; remark: listed apart in the source
[9] = molecular target: [Ala^1]gA, 15-amino-acid analogue of gramicidin A; test: single-channel electrophysiology; remark: listed apart in the source
[10] = molecular target: [Ala^1]gA, 15-amino-acid analogue of gramicidin A; test: single-channel electrophysiology; remark: listed apart in the source
[11] = molecular target: des-(D-Val-Gly)gA^−, chain-shortened enantiomer of gramicidin A; test: single-channel electrophysiology
[12] = molecular target: des-(D-Val-Gly)gA^−, chain-shortened enantiomer of gramicidin A; test: single-channel electrophysiology; remark: listed apart in the source
[13] = molecular target: des-(D-Val-Gly)gA^−, chain-shortened enantiomer of gramicidin A; test: single-channel electrophysiology; remark: listed apart in the source
[14] = molecular target: des-(D-Val-Gly)gA^−, chain-shortened enantiomer of gramicidin A; test: single-channel electrophysiology; remark: listed apart in the source
[15] = molecular target: des-(D-Val-Gly)gA^−, chain-shortened enantiomer of gramicidin A; test: single-channel electrophysiology; remark: listed apart in the source
[16] = molecular target: des-(D-Val-Gly)gA^−, chain-shortened enantiomer of gramicidin A; test: single-channel electrophysiology; remark: listed apart in the source

Molecule: CN(C)CCC=C1c2ccccc2CCc2ccccc21 [Amitriptyline]
- τAD,15/τcntrl,15 (normalized AgA(15) lifetime) ([1]; 100 µM): 1.5 ± 0.1
- bilayer property primarily altered [2]: intrinsic curvature
- τAD,13/τcntrl,13 (normalized gA−(13) lifetime) ([3]; 100 µM): 1.6 ± 0.1

Molecule: CN(C)CCCC1(c2ccc(F)cc2)OCc2cc(C#N)ccc21 (centres unmarked) [Citalopram (R−), Citalopram]
- τAD,15/τcntrl,15 (normalized AgA(15) lifetime) ([1]; 250 µM): 1.78 ± 0.04
- τAD,13/τcntrl,13 (normalized gA−(13) lifetime) ([3]; 250 µM): 1.8 ± 0.1

Molecule: CN(C)CCCC1(c2ccc(F)cc2)OCc2cc(C#N)ccc21 (centres unmarked) [Citalopram (S+), Citalopram]
- τAD,15/τcntrl,15 (normalized AgA(15) lifetime) ([1]; 250 µM): 1.9 ± 0.2
- τAD,13/τcntrl,13 (normalized gA−(13) lifetime) ([3]; 250 µM): 2.0 ± 0.2

Molecule: CN(C)CCCC1(c2ccc(F)cc2)OCc2cc(C#N)ccc21 (centres unmarked) [Citalopram]
- bilayer property primarily altered [2]: intrinsic curvature

Molecule: CNCCC(Oc1ccc(C(F)(F)F)cc1)c1ccccc1 (centres unmarked) [Fluoxetine (R−), Fluoxetine]
- τAD,15/τcntrl,15 (normalized AgA(15) lifetime) ([1]; 100 µM): 2.3 ± 0.3
- decrease of HB (bilayer elastic coefficient) [2]: ~3.0 ± 0.3 kBT/nm^2
- τAD,13/τcntrl,13 (normalized gA−(13) lifetime) ([3]; 100 µM): 3.1 ± 0.6

Molecule: CNCCC(Oc1ccc(C(F)(F)F)cc1)c1ccccc1 (centres unmarked) [Fluoxetine (S+), Fluoxetine]
- τAD,15/τcntrl,15 (normalized AgA(15) lifetime) ([1]; 100 µM): 2.3 ± 0.3
- decrease of HB (bilayer elastic coefficient) [2]: ~2.3 ± 0.5 kBT/nm^2
- τAD,13/τcntrl,13 (normalized gA−(13) lifetime) ([3]; 100 µM): 2.9 ± 0.4

Molecule: CNCCC(Oc1ccc(C(F)(F)F)cc1)c1ccccc1 (centres unmarked) [Fluoxetine]
- concentration in brain [4]: up to 10 µM
- bilayer property primarily altered [2]: bilayer elasticity

Molecule: CN(C)CCCN1c2ccccc2CCc2ccccc21 [Imipramine]
- τAD,15/τcntrl,15 (normalized AgA(15) lifetime) ([1]; 100 µM): 1.4 ± 0.1
- decrease of HB (bilayer elastic coefficient) [2]: ~1.3 ± 0.9 kBT/nm^2
- bilayer property primarily altered [2]: intrinsic curvature
- τAD,13/τcntrl,13 (normalized gA−(13) lifetime) ([3]; 100 µM): 1.5 ± 0.1

Molecule: [Ala^1]gA, 15-amino-acid analogue of gramicidin A (peptide)
- normalised single-channel (dimer) lifetime τ (AD,15)/τ (cntrl,15) [5]: 2.3
- normalised single-channel (dimer) lifetime τ (AD,15)/τ (cntrl,15) [6]: 1.9
- normalised single-channel (dimer) lifetime τ (AD,15)/τ (cntrl,15) [7]: 1.4
- normalised single-channel (dimer) lifetime τ (AD,15)/τ (cntrl,15) [8]: 1.78
- normalised single-channel (dimer) lifetime τ (AD,15)/τ (cntrl,15) [9]: 1.5
- normalised single-channel (dimer) lifetime τ (AD,15)/τ (cntrl,15) [10]: 2.3

Molecule: des-(D-Val-Gly)gA^−, chain-shortened enantiomer of gramicidin A (peptide)
- normalised single-channel (dimer) lifetime τ (AD,13)/τ (cntrl,13) [11]: 2.9
- normalised single-channel (dimer) lifetime τ (AD,13)/τ (cntrl,13) [12]: 2
- normalised single-channel (dimer) lifetime τ (AD,13)/τ (cntrl,13) [13]: 1.5
- normalised single-channel (dimer) lifetime τ (AD,13)/τ (cntrl,13) [14]: 1.8
- normalised single-channel (dimer) lifetime τ (AD,13)/τ (cntrl,13) [15]: 1.6
- normalised single-channel (dimer) lifetime τ (AD,13)/τ (cntrl,13) [16]: 3.1
